Experimental data reported in ChEMBL document CHEMBL3297708, “Lead optimization of a novel series of imidazo[1,2-a]pyridine amides leading to a clinical candidate (Q203) as a multi- and extensively-drug-resistant anti-tuberculosis agent” (J Med Chem, 2014).
pIC50: −log10 of the molar value. In brackets after ≈: the same amount, converted by molar mass.

Key:
[1] = system: Mycobacterium tuberculosis; assay: Antimycobacterial activity against Mycobacterium tuberculosis H37Rv in liquid broth culture medium; type: functional
Procedure, shortened: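 M. tuberculosis H37Rv replicating in liquid broth culture medium; MIC80 determined, i.e. concentration inhibiting 80% of growth.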

[2] = Half life in human liver microsomes; type: ADME
Procedure, shortened: (§1)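 Metabolic stability measured by incubation in human or mouse liver microsomal preparations; half-life reported.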

[3] = Half life in mouse liver microsomes; type: ADME; procedure, shortened: as §1
[4] = system: Mycobacterium tuberculosis; assay: Antimycobacterial activity against Mycobacterium tuberculosis H37Rv in macrophages; type: functional
Procedure, shortened: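 M. tuberculosis H37Rv replicating inside macrophages; intracellular MIC80 determined, i.e. concentration inhibiting 80% of growth.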

Cytochrome P450 3A4 = Cytochrome P450 3A4 (Homo sapiens, UniProt P08684); assay: Inhibition of recombinant CYP3A4 (unknown origin) by LC/MS/MS analysis; type: ADME
Sequence of Cytochrome P450 3A4 (P08684 whole entry): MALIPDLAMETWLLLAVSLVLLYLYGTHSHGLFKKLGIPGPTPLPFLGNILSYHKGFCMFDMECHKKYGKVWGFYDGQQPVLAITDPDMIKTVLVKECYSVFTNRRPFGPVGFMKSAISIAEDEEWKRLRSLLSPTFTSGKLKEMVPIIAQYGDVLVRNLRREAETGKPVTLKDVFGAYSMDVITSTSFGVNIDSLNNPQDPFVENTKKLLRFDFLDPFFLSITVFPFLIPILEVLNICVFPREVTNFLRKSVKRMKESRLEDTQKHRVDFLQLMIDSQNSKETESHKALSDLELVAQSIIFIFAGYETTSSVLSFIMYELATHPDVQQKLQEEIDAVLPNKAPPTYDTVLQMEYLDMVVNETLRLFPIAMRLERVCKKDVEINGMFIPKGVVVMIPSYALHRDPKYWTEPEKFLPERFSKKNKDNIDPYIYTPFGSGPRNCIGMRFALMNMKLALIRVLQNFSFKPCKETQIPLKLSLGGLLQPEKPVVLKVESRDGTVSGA
Procedure, shortened: (§2)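 Recombinant CYP enzymes (5 pmol/mL) with substrate, in 100 mM potassium phosphate pH 7.4, 3.3 mM MgCl2, with or without 1 mM NADPH; incubated 10 min (CYP1A2, CYP2C9), 20 min (CYP2C19, CYP2D6), or 3 min (CYP3A4); stopped with cold stop solution containing tolbutamide internal standard; metabolite measured by LC-MS/MS.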

Cytochrome P450 1A2 = biological target: T1, Cytochrome P450 1A2 (Homo sapiens, UniProt P05177); assay: Inhibition of recombinant CYP1A2 (unknown origin) by LC/MS/MS analysis; type: ADME; procedure, shortened: as §2
T1 sequence (P05177 whole entry): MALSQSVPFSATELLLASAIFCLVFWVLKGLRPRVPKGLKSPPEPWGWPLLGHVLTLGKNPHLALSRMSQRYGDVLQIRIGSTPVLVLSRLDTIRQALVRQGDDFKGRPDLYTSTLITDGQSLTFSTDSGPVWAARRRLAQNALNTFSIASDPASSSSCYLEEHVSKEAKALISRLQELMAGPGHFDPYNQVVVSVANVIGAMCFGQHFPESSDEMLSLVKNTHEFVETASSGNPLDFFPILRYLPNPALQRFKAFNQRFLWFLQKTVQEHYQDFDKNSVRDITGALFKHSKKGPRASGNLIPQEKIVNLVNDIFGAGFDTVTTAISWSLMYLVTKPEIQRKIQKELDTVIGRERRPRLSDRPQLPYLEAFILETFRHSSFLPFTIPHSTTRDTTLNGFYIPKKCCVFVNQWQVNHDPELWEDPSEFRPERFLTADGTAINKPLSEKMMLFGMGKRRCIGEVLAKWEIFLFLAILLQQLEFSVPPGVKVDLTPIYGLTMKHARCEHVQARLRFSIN

[5] = Solubility of the compound in aqueous solution at pH 2.1; type: physicochemical
Cytochrome P450 2D6 = Cytochrome P450 2D6 (Homo sapiens, UniProt P10635); assay: Inhibition of recombinant CYP2D6 (unknown origin) by LC/MS/MS analysis; type: ADME; procedure, shortened: as §2
Sequence of Cytochrome P450 2D6 (P10635 whole entry): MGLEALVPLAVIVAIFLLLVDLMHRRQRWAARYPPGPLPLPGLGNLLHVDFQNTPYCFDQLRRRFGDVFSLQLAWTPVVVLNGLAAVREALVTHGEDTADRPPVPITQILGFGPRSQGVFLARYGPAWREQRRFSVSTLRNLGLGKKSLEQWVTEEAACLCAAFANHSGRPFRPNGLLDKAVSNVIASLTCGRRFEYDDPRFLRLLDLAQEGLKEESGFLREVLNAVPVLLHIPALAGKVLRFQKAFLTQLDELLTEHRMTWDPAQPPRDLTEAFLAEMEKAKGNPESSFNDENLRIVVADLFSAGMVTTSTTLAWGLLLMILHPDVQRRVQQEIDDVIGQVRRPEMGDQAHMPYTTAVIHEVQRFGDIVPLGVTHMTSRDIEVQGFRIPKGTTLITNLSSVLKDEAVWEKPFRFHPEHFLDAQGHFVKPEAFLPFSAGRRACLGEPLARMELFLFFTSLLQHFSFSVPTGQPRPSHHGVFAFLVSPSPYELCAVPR

Cytochrome P450 2C19 = Cytochrome P450 2C19 (Homo sapiens, UniProt P33261); assay: Inhibition of recombinant CYP2C19 (unknown origin) by LC/MS/MS analysis; type: ADME; procedure, shortened: as §2
Sequence of Cytochrome P450 2C19 (P33261 whole entry): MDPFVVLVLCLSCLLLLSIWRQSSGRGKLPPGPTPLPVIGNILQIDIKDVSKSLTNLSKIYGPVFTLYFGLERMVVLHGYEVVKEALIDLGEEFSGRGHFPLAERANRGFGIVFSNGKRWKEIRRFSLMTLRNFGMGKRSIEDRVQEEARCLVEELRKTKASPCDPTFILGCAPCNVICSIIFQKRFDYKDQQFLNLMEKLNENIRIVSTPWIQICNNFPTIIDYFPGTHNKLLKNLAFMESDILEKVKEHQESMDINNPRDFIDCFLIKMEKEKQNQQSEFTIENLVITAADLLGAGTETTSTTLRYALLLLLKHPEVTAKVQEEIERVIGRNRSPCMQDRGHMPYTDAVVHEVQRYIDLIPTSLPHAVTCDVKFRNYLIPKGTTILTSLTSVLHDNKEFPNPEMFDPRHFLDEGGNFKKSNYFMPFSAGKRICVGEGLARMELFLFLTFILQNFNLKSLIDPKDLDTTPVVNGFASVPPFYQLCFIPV

Cytochrome P450 2C9 = Cytochrome P450 2C9 (Homo sapiens, UniProt P11712); assay: Inhibition of recombinant CYP2C9 (unknown origin) by LC/MS/MS analysis; type: ADME; procedure, shortened: as §2
Sequence of Cytochrome P450 2C9 (P11712 whole entry): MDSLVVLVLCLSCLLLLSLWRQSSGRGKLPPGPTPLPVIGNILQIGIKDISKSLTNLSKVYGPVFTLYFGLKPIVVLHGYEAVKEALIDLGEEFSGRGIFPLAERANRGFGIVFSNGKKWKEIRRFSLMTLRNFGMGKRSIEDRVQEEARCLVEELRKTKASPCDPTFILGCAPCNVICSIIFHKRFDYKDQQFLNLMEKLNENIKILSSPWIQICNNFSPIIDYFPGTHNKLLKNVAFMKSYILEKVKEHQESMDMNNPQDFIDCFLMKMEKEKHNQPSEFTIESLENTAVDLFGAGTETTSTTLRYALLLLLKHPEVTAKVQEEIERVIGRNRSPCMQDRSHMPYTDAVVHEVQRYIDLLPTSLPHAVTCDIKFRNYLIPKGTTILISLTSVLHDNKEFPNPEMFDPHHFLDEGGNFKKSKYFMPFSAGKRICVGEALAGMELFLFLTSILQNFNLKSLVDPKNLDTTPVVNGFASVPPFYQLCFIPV

[6] = Solubility of the compound in phosphate buffer at pH 7.4; type: physicochemical

Row | Structure (SMILES) | MIC80 [1] [nM] | half-life [2] [min] | half-life [3] [min] | MIC80 [4] [nM] | pIC50 (Cytochrome P450 3A4) | pIC50 (Cytochrome P450 1A2) | solubility [5] [µg/mL] | pIC50 (Cytochrome P450 2D6) | pIC50 (Cytochrome P450 2C19) | pIC50 (Cytochrome P450 2C9) | solubility [6] [µg/mL]
1 | CCc1nc2ccc(Cl)cn2c1C(=O)NCc1ccc(-c2ccccc2)cc1 | 45 (≈ 17.5 ng/mL) | 22.8 | 19.3 | 1.39 (≈ 0.542 ng/mL) |  |  |  |  |  |  | 
2 | CCc1nc2ccc(Cl)cn2c1C(=O)NCc1ccc(-c2ccccc2Cl)cc1 | 43 (≈ 18.2 ng/mL) | 38.9 | 13.1 | 9.3 (≈ 3.95 ng/mL) |  |  |  |  |  |  | 
3 | CCc1nc2ccc(Cl)cn2c1C(=O)NCc1ccc(N2CCC(c3ccc(F)cc3)CC2)cc1 | < 0.5 | 62.6 | 20.3 | 0.36 (≈ 0.177 ng/mL) | < 4.40 | < 4.40 | 38.5 (≈ 78.5 µM) | < 4.40 | < 4.40 | < 4.40 | 3.99 (≈ 8.13 µM)
4 | CCc1nc2cc(Cl)ccn2c1C(=O)NCc1ccc(-n2cc3c(c2)CCCC3)cc1 | 34 (≈ 14.7 ng/mL) | 27.3 | 62.3 | 3.74 (≈ 1.62 ng/mL) |  |  |  |  |  |  | 
5 | CCc1nc2ccc(Cl)cn2c1C(=O)NCc1ccc(N2CCN(c3ccc(OC(F)(F)F)cc3)CC2)cc1 | < 0.5 | > 120 | > 60 | 0.23 (≈ 0.128 ng/mL) | 4.94 | < 4.40 | 12.1 (≈ 21.6 µM) | < 4.40 | < 4.40 | 6.24 | 1.1 (≈ 1.97 µM)
6 | CCc1nc2cc(Cl)ccn2c1C(=O)NCc1ccc(-c2ccc(C)cc2)cc1 | < 0.5 | 25.4 | 23.1 | 1.35 (≈ 0.545 ng/mL) |  |  |  |  |  |  | 
7 | Cc1nc2ccc(Cl)cn2c1C(=O)NCc1ccc(-c2ccccc2)cc1 | 175 (≈ 65.8 ng/mL) | > 120 | > 60 | 42 (≈ 15.8 ng/mL) |  |  |  |  |  |  | 
8 | CO[C@H]1/C=C/O[C@@]2(C)Oc3c(C)c(O)c4c(O)c(c(/C=N/N5CCN(C)CC5)c(O)c4c3C2=O)NC(=O)/C(C)=C\C=C\[C@H](C)[C@H](O)[C@@H](C)[C@@H](O)[C@@H](C)[C@H](OC(C)=O)[C@@H]1C [RIFAMPIN] | 26.6 (≈ 21.9 ng/mL) |  |  | 180 (≈ 148 ng/mL) |  |  |  |  |  |  | 
9 | CCc1nc2cc(Cl)ccn2c1C(=O)NCc1ccc(N2CCC(C(F)(F)F)CC2)cc1 | 0.8 (≈ 0.372 ng/mL) | 6.5 | 5.1 | 0.47 (≈ 0.219 ng/mL) |  |  |  |  |  |  | 
10 | CCc1nc2ccc(Cl)cn2c1NC(=O)Cc1ccc(-c2ccccc2)cc1 | 1670 (≈ 651 ng/mL) |  |  | 690 (≈ 269 ng/mL) |  |  |  |  |  |  | 
11 | CCc1nc2cc(Cl)ccn2c1C(=O)NCc1ccc(N2CCN(c3ccc(OC(F)(F)F)cc3)CC2)cc1 | 1.8 (≈ 1 ng/mL) | > 120 | > 60 | 0.11 (≈ 0.0614 ng/mL) | < 4.40 | < 4.40 |  | < 4.40 | < 4.40 | 6.77 | 
12 | CCc1nc2cc(Cl)ccn2c1C(=O)NCc1ccc(-c2ccncc2)cc1 | 2220 (≈ 868 ng/mL) | 28.9 |  | 740 (≈ 289 ng/mL) |  |  |  |  |  |  | 
13 | CCc1nc2ccc(Cl)cn2c1CC(=O)NCc1ccc(-c2ccccc2)cc1 | > 10000 |  |  | > 10000 |  |  |  |  |  |  | 
14 | CCc1nc2ccc(Cl)cn2c1C(=O)NCc1ccc(-c2ccc(Cl)cc2)cc1 | 0.9 (≈ 0.382 ng/mL) | 83 | > 60 | 0.45 (≈ 0.191 ng/mL) |  |  | 1.42 (≈ 3.35 µM) |  |  |  | 1.97 (≈ 4.64 µM)
15 | CCc1nc2ccc(Cl)cn2c1C(=O)NCc1ccc(N2CCN(c3ccc(F)cc3)CC2)cc1 | < 0.5 | > 120 | 33.3 | 0.3 (≈ 0.148 ng/mL) | 6.31 | < 4.40 | 38.5 (≈ 78.3 µM) | < 4.40 | 5.88 | 5.88 | 1.31 (≈ 2.66 µM)
16 | CCc1nc2ccc(Cl)cn2c1C(=O)NCc1ccc(N2CCC(c3ccc(Cl)cc3)CC2)cc1 | 4.1 (≈ 2.08 ng/mL) | 57.9 | 116 | 1.3 (≈ 0.66 ng/mL) | < 4.40 | < 4.40 | 39.7 (≈ 78.3 µM) | < 4.40 | 5.17 | 6.59 | 2.59 (≈ 5.1 µM)
17 | CCc1nc2ccc(Cl)cn2c1CC(=O)Nc1ccc(-c2ccccc2)cc1 | > 10000 |  |  | > 10000 |  |  |  |  |  |  | 
18 | CCc1nc2cc(Cl)ccn2c1C(=O)NCc1ccc(N2CC3CCCCC3C2)cc1 (stereo not given) | 25 (≈ 10.9 ng/mL) | 14.9 | 6.3 | 9.4 (≈ 4.11 ng/mL) |  |  |  |  |  |  | 
19 | CCc1nc2ccc(Cl)cn2c1CNCc1ccc(-c2ccccc2)cc1 | 810 (≈ 304 ng/mL) |  |  | 200 (≈ 75.2 ng/mL) |  |  |  |  |  |  | 
